# Assay outcomes: PubChem, several laboratories
# Hits are enriched below; roughly 2.4% of the tested compounds scored in any of these assays.
# TNF death inh: blocks TNF-alpha induced death of Jurkat FADD-/- cells. activation (protection from cell death), % at 10 µM. AID 463075. hit rate 0.068% among 220,000. Jurkat FADD-/- TNF necroptosis rescue, ATP luminescence, 24 h; 0 = TNF only, 100 = no-TNF cells;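 active = activation, meaning protection from cell death, of at least 50% relative to plate controls; inactive = activation below 50%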;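 also: necroptosis triggered by 40 ng/mL TNF-alpha added together with compound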
# MDM2 E3 inh: blocks human Mdm2 ubiquitin ligase activity; hit rate 0.11% among 210,000; signal enhancement, % at 5 µM; Q00987; cell-based MDM2 ubiquitination luciferase reporter, 2 h; 0 = plate control, 100 = twice control, blank-subtracted;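 active = signal enhancement of 30% or more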;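 also: luminescence tracks abundance of the self-degrading MDM2-luciferase fusion protein; higher signal means inhibition of MDM2 E3 ligase activity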
#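 Buffer or medium: Cells held in DMEM | Assay system: Stable mammalian line carrying autodegrading MDM2–luciferase fusion reporter | Quantity: 2000 cells/well | Times: 4 h settle plus 2 h compound, 37 °C | Doses: One concentration, 5 µM, with 0.2% DMSO | Technique: Luminescence with SteadyLite reagent, 15 min at room temperature | Benchmarks: Plate controls and plate blanks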
# Dynein transport: blocks dynein driven cargo transport along microtubules; AID 1381; z-score, hits read low; hit rate 0.47% among 220,000; 3617.4 mouse cells, GR-EGFP nuclear translocation imaging; test concentration mostly 20 µM; stimulated with dexamethasone, 1 µM; hits give low values;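 active = plate z-score of nuclear minus cytoplasmic receptor signal below a set negative limit, without overly bright fluorescence or cell loss, cut at about -3.5 in these data, passing the limit was not always enough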;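 also: z-score of nuclear minus cytoplasmic ring GR-EGFP intensity difference per well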
#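 Buffer or medium: tetracycline-free induction medium containing charcoal-stripped FBS / Reagent: dexamethasone agonist, 1.0 µM final, for 30 min / Technique: automated 10x imaging of fixed Hoechst-stained cells / Times: induction 48 h, compound 1 h, agonist 30 min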
# Autophagy mod: autophagy modulation, high-content screen; MEF GFP-LC3 puncta imaging; test concentration mostly 10 µM; calls only at 10 µM (by protocol); hit rate 0.98% among 190,000;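 active = percentage of spot-positive cells more than 3 SD above its plate mean, without a fluorescence outlier flag or 80% toxicity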;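 also: spot-positive cell cutoff set from DMSO-treated cells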
# Hck Nef HTS: human Hck-Nef kinase inhibition; P08631; Recombinant Hck-YEEI plus Nef, Z-Lyte FRET kinase assay; inhibition, % at 20 µM; hit rate 0.68% among 220,000; AID 463187;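 active = Hck-Nef kinase inhibition above about 50%, limit read from the data; inactive = inhibition below that limit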;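 also: 0% = DMSO with Hck plus Nef and 100% = Hck alone without Nef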
# Target sequence (P08631 whole entry, looked up): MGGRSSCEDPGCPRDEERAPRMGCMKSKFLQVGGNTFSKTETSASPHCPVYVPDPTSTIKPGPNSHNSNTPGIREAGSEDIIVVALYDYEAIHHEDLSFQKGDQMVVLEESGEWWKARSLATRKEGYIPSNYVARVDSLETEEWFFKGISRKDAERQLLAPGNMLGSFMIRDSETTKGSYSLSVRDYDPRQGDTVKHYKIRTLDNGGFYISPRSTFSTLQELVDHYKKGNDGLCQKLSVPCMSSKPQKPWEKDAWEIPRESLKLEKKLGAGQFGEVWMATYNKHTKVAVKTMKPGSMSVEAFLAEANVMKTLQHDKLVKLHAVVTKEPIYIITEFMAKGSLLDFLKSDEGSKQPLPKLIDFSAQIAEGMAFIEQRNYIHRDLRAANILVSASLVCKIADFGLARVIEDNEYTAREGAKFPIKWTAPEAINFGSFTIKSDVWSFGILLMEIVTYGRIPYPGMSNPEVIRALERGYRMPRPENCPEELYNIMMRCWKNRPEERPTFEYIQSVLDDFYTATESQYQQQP
# L929 necroptosis: blocks zVAD induced death of L929 cells; viability rescue, % at 10 µM; L929 zVAD necroptosis rescue, ATP luminescence, 24 h; with zVAD 60 µM; hit rate 0.38% among 220,000;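 active = activation, scaled between plate controls, above about 75%, limit read from the data; inactive = activation under that limit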;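 also: 0% = zVAD with DMSO and 100% = DMSO alone without zVAD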
# zVAD death conf: confirmed blocker of zVAD induced death in L929 cells; hit rate 16% among 760; shares compounds with L929 necroptosis; AID 463117; activation (protection from necroptosis), % at 10 µM; L929 zVAD-induced necroptosis rescue, ATP luminescence, 24 h;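 active = mean protection from necroptosis of at least 50% over duplicate tests; inactive = mean protection below 50%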;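 also: 0% = cells with zVAD alone and 100% = vehicle cells without zVAD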
# Numbers without * were called inactive; i = inactive; nt = no result given; + = active, no number.
SMILES,TNF death inh,MDM2 E3 inh,Dynein transport,Autophagy mod,Hck Nef HTS,L929 necroptosis,zVAD death conf
CCC(=O)Nc1ccc2c(c1)ncn2-c1ccc(OC)cc1,3,6,-0.39,i,-8,81*,47
O=C(Nc1ccccc1F)Nc1cc(S(=O)(=O)N2CCOCC2)ccc1N1CCCC1,2,-4,-0.0054,i,19,-1,nt
CC(C)c1ccccc1OCCCCCNCCO,3,-5,-0.38,i,3,0,nt
Cc1ccc(NC(=O)Nc2ccc(Cl)cn2)cc1,3,-1,0.73,i,7,83*,1
O=C(CNC(=O)Cc1ccc(Cl)cc1)NCc1ccco1,0,-5,0.39,i,6,1,nt
O=C(COC(=O)c1ccccc1SCC(=O)NC1CCS(=O)(=O)C1)NC1CCS(=O)(=O)C1 (configuration not stated),2,-12,1.4,i,-13,2,nt
C/C(N)=C(/C#N)C(=O)COC(=O)CNS(=O)(=O)c1c(F)cccc1F,0,-13,0.75,i,19,1,nt
CCc1ccc(NC(=O)Nc2ccc3c(c2)N(C)C(=O)CS3)cc1,-2,0,-0.18,i,5,99*,47
NS(=O)(=O)c1cccc(NC(=O)Nc2ccc(Cl)cc2)c1,1,-20,-1.3,nt,16,75*,3
COc1cc(/C=N/Nc2nc3ccccc3[nH]2)ccc1O,36,nt,-0.78,i,6,79*,47
CC(=O)c1sc(Nc2ccccn2)nc1C,-4,-29,-0.28,i,2,96*,1
COc1cc(OC)cc(C(=O)Oc2ccc(/C=N/Nc3nc4ccccc4s3)cc2OC)c1,3,1,0.14,i,8,77*,5
CN(C)S(=O)(=O)Oc1ccc(C(=O)Nc2cccc(C(F)(F)F)c2)cc1,-4,0,0.12,i,-8,79*,3
CC(C)(C)c1nc(NC(=O)Nc2ccccc2)sc1Br,-1,-13,0.48,i,5,83*,3
CCOC(=O)Nc1ccc2c(c1)ncn2C1CCCCC1,1,-13,-0.92,i,1,84*,17
COc1ccccc1-n1cnc2cc(NCc3ccccn3)ccc21,-4,-9,-0.012,i,-1,1,nt
COc1ccccc1NS(=O)(=O)c1cc(NC(=O)c2cc3ccccc3oc2=O)ccc1C,2,-5,0.48,i,0,1,nt
Nc1ccccc1C(=O)Nc1nccs1,9,-9,-0.68,i,32,91*,11
NS(=O)(=O)c1ccc(-c2ccc(C=O)o2)cc1,-1,-7,-0.38,i,22,2,nt
COC(CNC(=O)c1ccc2c(c1)ncn2-c1cccc(F)c1)OC,1,-4,-0.35,i,27,76*,38
CC1CCCCN1CCNC(=O)c1cc2c(=O)n(C)c3ccccc3c2n1C (configuration not stated),7,-4,0.46,i,2,82*,37
CCOC(CNC(=O)c1ccc2c(c1)ncn2-c1ccc(F)c(F)c1)OCC,1,-5,-0.91,i,25,78*,3
Cc1ccc(N2C(=O)CC3(CC4C=CC3C4)C2=O)cc1 (configuration not stated),4,-1,1.1,i,0,0,nt
COC(=O)c1ccc(/C=N/Nc2nc3ccccc3[nH]2)cc1,16,-2,-0.17,i,-7,82*,8
CN1CCN(c2ccccc2NC(=O)c2cc3ccccc3o2)CC1,3,-19,0.036,i,23,78*,31
SMILES,TNF death inh,MDM2 E3 inh,Dynein transport,Autophagy mod,Hck Nef HTS,L929 necroptosis,zVAD death conf
CCN(C(=O)COC(=O)c1cccnc1Nc1ccccc1F)C1CCS(=O)(=O)C1 (configuration not stated),1,-6,-0.14,i,4,0,nt
CCn1nc([N+](=O)[O-])c2c(-c3nc4ccccc4o3)c(N)n(CCCOC)c2c1=O,1,-21,-0.73,+,28,2,nt
COc1cc(/C=C(\C#N)C(=O)NCc2ccccc2)ccc1OCc1ccc(C(=O)O)cc1,4,-13,-1.8,nt,19,0,nt
CN(c1cccc(NC(=O)CSc2ccc(Cl)cc2)c1)S(C)(=O)=O,-7,-10,1.5,i,1,75*,3
O=[N+]([O-])c1ccc(N/N=C\c2cccn2-c2ccccc2)nc1,7,-19,-0.78,+,0,2,nt
Cc1cc(C)n(C(N)=NC(=O)c2ccc([N+](=O)[O-])cc2)n1,-3,-7,0.34,nt,15,40,nt
CC1(NC(=O)NCc2ccco2)CCS(=O)(=O)C1 (configuration not stated),2,-12,-0.63,i,2,1,nt
COc1cc(/C=N/Nc2nc3ccccc3[nH]2)cc(OC)c1O,16,-11,-0.18,i,2,87*,3
COc1ccc(CC(=O)Nc2ccc(C(=O)Nc3nccs3)cc2)cc1OC,14,-6,0.13,i,22,83*,63*
CC(C)(C)c1cc(NC(=O)Nc2ccc(Br)cc2Cl)no1,2,0,-1.1,i,2,76*,2
COC(CNC(=O)c1ccc2c(c1)ncn2-c1ccc(F)c(F)c1)OC,1,4,-0.9,i,21,77*,35
CN1CCN(C(=O)CN(C)S(=O)(=O)c2ccc3ccccc3c2)CC1,-2,-11,0.85,+,11,-1,nt
COC(=O)c1cc(S(=O)(=O)C(C)C)c(S(C)=O)s1 (configuration not stated),2,-3,-1.5,nt,8,77*,11
CCOC(=O)C1=C(CSc2nc(-c3ccccc3)ccc2C#N)OC(N)=C(C#N)C1c1ccc(OC)cc1 (configuration not stated),-5,-12,-3.4,i,-2,0,nt
C#CCOCCOCCOCCNc1nc(N2CCN(C(=O)Cn3cc(CCCN=C(N)N)nn3)CC2)nc(N2CCN(C(=O)[C@H]([C@@H](C)CC)n3cc(CCCN=C(N)N)nn3)CC2)n1,2,nt,0.8,i,-9,8,nt
CCC(=O)Nc1ccc2c(c1)ncn2-c1ccc(C)cc1,3,-12,0.55,i,10,84*,36
Cc1ccnc2c(N3C(=O)C4C5C=CC(C5)C4C3=O)cccc12 (configuration not stated),0,0,-0.85,i,3,1,nt
CCOC(=O)c1[nH]c(C(=O)O)c(CCC(=O)OC)c1C,0,-8,0.05,i,4,1,nt
COc1cc(/C=C2\SC(=O)N(CCN)C2=O)ccc1OS(=O)(=O)c1cc(C)ccc1C,-7,-12,-0.43,i,-1,3,nt
O=S(=O)(Nc1cccc2ncccc12)c1cccs1,5,-7,-1.6,i,2,79*,40
